Data from ChEMBL document CHEMBL1629657, “In vitro antimicrobial activity of a new cephalosporin, ceftaroline, and determination of quality control ranges for MIC testing” (2009).
Converted amounts (≈) assume the structure as drawn.

Key:
Format in all cases: functional
[1] = tested on: Providencia stuartii; experiment: Antimicrobial activity against Proteus stuartii by broth microdilution method
Outline: (§1)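 Clinical isolates were tested by CLSI broth microdilution in unsupplemented cation-adjusted Mueller-Hinton broth. The read-out was the MIC, reported as MIC90 (μg/ml) per species or phenotypic group. Ceftriaxone, levofloxacin and imipenem were run in parallel as comparators.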

[2] = tested on: Proteus vulgaris; experiment: Antimicrobial activity against Proteus vulgaris by broth microdilution method; outline: as §1
[3] = tested on: Serratia marcescens; experiment: Antimicrobial activity against Serratia marcescens by broth microdilution method; outline: as §1
[4] = tested on: Shigella sp.; experiment: Antimicrobial activity against Shigella spp. by broth microdilution method; outline: as §1
[5] = tested on: Salmonella sp.; experiment: Antimicrobial activity against Salmonella spp. by broth microdilution method; outline: as §1
[6] = tested on: Burkholderia cepacia; experiment: Antimicrobial activity against Burkholderia cepacia by broth microdilution method; outline: as §1
[7] = tested on: Pseudomonas aeruginosa; experiment: Antimicrobial activity against Pseudomonas aeruginosa by broth microdilution method; outline: as §1
[8] = tested on: Pseudomonas aeruginosa; experiment: Antimicrobial activity against multidrug resistant Pseudomonas aeruginosa by broth microdilution method
Outline: (§2)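 Isolates of the stated resistance phenotype were tested by CLSI broth microdilution in unsupplemented cation-adjusted Mueller-Hinton broth. Ceftaroline was compared with ceftriaxone, levofloxacin and imipenem. Activity was expressed as MICs (MIC90 in μg/ml).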

[9] = tested on: Stenotrophomonas maltophilia; experiment: Antimicrobial activity against Stenotrophomonas maltophilia by broth microdilution method; outline: as §1
[10] = tested on: Moraxella catarrhalis; experiment: Antimicrobial activity against Moraxella catarrhalis by broth microdilution method; outline: as §1
[11] = tested on: Haemophilus influenzae; experiment: Antimicrobial activity against beta-lactamase-negative Haemophilus influenzae by broth microdilution method
Outline: (§3)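 CLSI broth microdilution in Haemophilus test medium (cation-adjusted Mueller-Hinton base) against clinical H. influenzae isolates of the stated phenotype. Ceftaroline was compared with ceftriaxone, levofloxacin and imipenem. Activity was expressed as MICs (MIC90 in μg/ml).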

[12] = tested on: Haemophilus influenzae; experiment: Antimicrobial activity against beta-lactamase-positive Haemophilus influenzae by broth microdilution method
Outline: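 H. influenzae isolates were tested by CLSI broth microdilution using Haemophilus test medium. The MIC was read and MIC90 (μg/ml) reported for the group. Ceftriaxone, levofloxacin and imipenem served as comparators.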

[13] = tested on: Haemophilus influenzae; experiment: Antimicrobial activity against beta-lactamase-negative ampicillin resistant Haemophilus influenzae by broth microdilution method; outline: as §3
[14] = tested on: Staphylococcus aureus; experiment: Antimicrobial activity against methicillin-resistant Staphylococcus aureus by broth microdilution method; outline: as §2
[15] = tested on: Staphylococcus aureus; experiment: Antimicrobial activity against methicillin-susceptible Staphylococcus aureus by broth microdilution method; outline: as §1
[16] = tested on: Staphylococcus aureus; experiment: Antimicrobial activity against vancomycin-intermediate Staphylococcus aureus by broth microdilution method; outline: as §1
[17] = tested on: Staphylococcus aureus; experiment: Antimicrobial activity against vancomycin-resistant Staphylococcus aureus by broth microdilution method; outline: as §2
[18] = tested on: Staphylococcus; experiment: Antimicrobial activity against methicillin-resistant coagulase-negative Staphylococcus by broth microdilution method; outline: as §2
[19] = tested on: Staphylococcus; experiment: Antimicrobial activity against methicillin-susceptible coagulase-negative Staphylococcus by broth microdilution method; outline: as §1
[20] = tested on: Enterococcus faecalis; experiment: Antimicrobial activity against Enterococcus faecalis by broth microdilution method; outline: as §1
[21] = tested on: Enterococcus faecalis; experiment: Antimicrobial activity against vancomycin-susceptible Enterococcus faecalis by broth microdilution method; outline: as §1
[22] = tested on: Enterococcus faecium; experiment: Antimicrobial activity against Enterococcus faecium by broth microdilution method; outline: as §1
[23] = tested on: Enterococcus faecium; experiment: Antimicrobial activity against vancomycin-susceptible Enterococcus faecium by broth microdilution method; outline: as §1
[24] = tested on: Corynebacterium jeikeium; experiment: Antimicrobial activity against Corynebacterium jeikeium by broth microdilution method; outline: as §1
[25] = tested on: Listeria monocytogenes; experiment: Antimicrobial activity against Listeria monocytogenes by broth microdilution method; outline: as §1
[26] = tested on: Streptococcus agalactiae; experiment: Antimicrobial activity against Streptococcus agalactiae by broth microdilution method
Outline: (§4)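 Streptococcal isolates were tested by CLSI broth microdilution in cation-adjusted Mueller-Hinton broth supplemented with 3% lysed horse blood. The read-out was the MIC, with MIC90 (μg/ml) reported per group. Ceftriaxone, levofloxacin and imipenem served as comparators.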

[27] = tested on: Streptococcus pneumoniae; experiment: Antimicrobial activity against levofloxacin-resistant Streptococcus pneumoniae by broth microdilution method
Outline: (§5)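 CLSI broth microdilution in cation-adjusted Mueller-Hinton broth with 3% lysed horse blood, against streptococcal clinical isolates of the stated phenotype. Ceftaroline was compared with ceftriaxone, levofloxacin and imipenem. Activity was expressed as MICs (MIC90 in μg/ml).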

[28] = tested on: Streptococcus pneumoniae; experiment: Antimicrobial activity against penicillin-resistant Streptococcus pneumoniae by broth microdilution method; outline: as §5
[29] = tested on: Streptococcus pneumoniae; experiment: Antimicrobial activity against penicillin-intermediate Streptococcus pneumoniae by broth microdilution method; outline: as §5
[30] = tested on: Streptococcus pneumoniae; experiment: Antimicrobial activity against penicillin-susceptible Streptococcus pneumoniae by broth microdilution method; outline: as §4
[31] = tested on: Streptococcus pyogenes; experiment: Antimicrobial activity against macrolide-resistant Streptococcus pyogenes by broth microdilution method; outline: as §5
[32] = tested on: Streptococcus pyogenes; experiment: Antimicrobial activity against macrolide-susceptible Streptococcus pyogenes by broth microdilution method; outline: as §5
[33] = tested on: Streptococcus viridans; experiment: Antimicrobial activity against Streptococcus viridans group clinical isolate by broth microdilution method; outline: as §4
[34] = tested on: Klebsiella aerogenes; experiment: Antimicrobial activity against ESBL-negative Enterobacter aerogenes by broth microdilution method; outline: as §1
[35] = tested on: Enterobacter cloacae; experiment: Antimicrobial activity against ESBL-negative Enterobacter cloacae by broth microdilution method; outline: as §1
[36] = tested on: Escherichia coli; experiment: Antimicrobial activity against ESBL-positive Escherichia coli by broth microdilution method; outline: as §1
[37] = tested on: Klebsiella pneumoniae; experiment: Antimicrobial activity against ESBL-negative Klebsiella pneumoniae by broth microdilution method; outline: as §1
[38] = tested on: Klebsiella pneumoniae; experiment: Antimicrobial activity against ESBL-positive Klebsiella pneumoniae by broth microdilution method; outline: as §1
[39] = tested on: Morganella morganii; experiment: Antimicrobial activity against Morganella morganii by broth microdilution method; outline: as §1
[40] = tested on: Proteus mirabilis; experiment: Antimicrobial activity against Proteus mirabilis by broth microdilution method; outline: as §1
[41] = tested on: Providencia rettgeri; experiment: Antimicrobial activity against Proteus rettgeri by broth microdilution method; outline: as §1

Structure (SMILES): C[C@@H](O)[C@H]1C(=O)N2C(C(=O)O)=C(SCCNC=N)C[C@H]12 [IMIPENEM ANHYDROUS]
- MIC50 [1]: 2 µg/mL (≈ 6.68 µM)
- MIC90 [1]: 4 µg/mL (≈ 13.4 µM)
- MIC50 [2]: 2 µg/mL (≈ 6.68 µM)
- MIC90 [2]: 4 µg/mL (≈ 13.4 µM)
- MIC50 [3]: 0.5 µg/mL (≈ 1.67 µM)
- MIC90 [3]: 1 µg/mL (≈ 3.34 µM)
- MIC [4]: 0.12 µg/mL (≈ 0.401 µM)
- MIC50 [4]: 0.12 µg/mL (≈ 0.401 µM)
- MIC90 [4]: 0.25 µg/mL (≈ 0.835 µM)
- MIC50 [5]: 0.25 µg/mL (≈ 0.835 µM)
- MIC90 [5]: 0.25 µg/mL (≈ 0.835 µM)
- MIC50 [6]: 8 µg/mL (≈ 26.7 µM)
- MIC90 [6]: 32 µg/mL (≈ 107 µM)
- MIC [7]: 1 µg/mL (≈ 3.34 µM)
- MIC50 [7]: 1 µg/mL (≈ 3.34 µM)
- MIC90 [7]: 16 µg/mL (≈ 53.4 µM)
- MIC50 [8]: 8 µg/mL (≈ 26.7 µM)
- MIC90 [8]: 16 µg/mL (≈ 53.4 µM)
- MIC50 [9]: > 32 µg/mL
- MIC90 [9]: > 32 µg/mL
- MIC50 [10]: 0.06 µg/mL (≈ 0.2 µM)
- MIC90 [10]: 0.06 µg/mL (≈ 0.2 µM)
- MIC50 [11]: 0.5 µg/mL (≈ 1.67 µM)
- MIC90 [11]: 0.5 µg/mL (≈ 1.67 µM)
- MIC50 [12]: 0.25 µg/mL (≈ 0.835 µM)
- MIC90 [12]: 0.5 µg/mL (≈ 1.67 µM)
- MIC50 [13]: 0.5 µg/mL (≈ 1.67 µM)
- MIC90 [13]: 1 µg/mL (≈ 3.34 µM)
- MIC50 [14]: 0.25 µg/mL (≈ 0.835 µM)
- MIC90 [14]: 32 µg/mL (≈ 107 µM)
- MIC [15]: 0.015 µg/mL (≈ 0.0501 µM)
- MIC50 [15]: 0.015 µg/mL (≈ 0.0501 µM)
- MIC90 [15]: 0.03 µg/mL (≈ 0.1 µM)
- MIC50 [16]: 0.25 µg/mL (≈ 0.835 µM)
- MIC90 [16]: > 32 µg/mL
- MIC [17]: 1 µg/mL (≈ 3.34 µM)
- MIC50 [18]: 0.25 µg/mL (≈ 0.835 µM)
- MIC90 [18]: 32 µg/mL (≈ 107 µM)
- MIC [19]: 0.015 µg/mL (≈ 0.0501 µM)
- MIC50 [19]: 0.015 µg/mL (≈ 0.0501 µM)
- MIC90 [19]: 0.03 µg/mL (≈ 0.1 µM)
- MIC50 [20]: 1 µg/mL (≈ 3.34 µM)
- MIC90 [20]: 2 µg/mL (≈ 6.68 µM)
- MIC50 [21]: 1 µg/mL (≈ 3.34 µM)
- MIC90 [21]: 2 µg/mL (≈ 6.68 µM)
- MIC50 [22]: > 32 µg/mL
- MIC90 [22]: > 32 µg/mL
- MIC50 [23]: 4 µg/mL (≈ 13.4 µM)
- MIC90 [23]: > 32 µg/mL
- MIC50 [24]: > 32 µg/mL
- MIC90 [24]: > 32 µg/mL
- MIC50 [25]: 0.06 µg/mL (≈ 0.2 µM)
- MIC90 [25]: 0.06 µg/mL (≈ 0.2 µM)
- MIC [26]: 0.015 µg/mL (≈ 0.0501 µM)
- MIC50 [26]: 0.015 µg/mL (≈ 0.0501 µM)
- MIC90 [26]: 0.015 µg/mL (≈ 0.0501 µM)
- MIC50 [27]: 0.03 µg/mL (≈ 0.1 µM)
- MIC90 [27]: 0.25 µg/mL (≈ 0.835 µM)
- MIC50 [28]: 0.5 µg/mL (≈ 1.67 µM)
- MIC90 [28]: 1 µg/mL (≈ 3.34 µM)
- MIC50 [29]: 0.03 µg/mL (≈ 0.1 µM)
- MIC90 [29]: 0.06 µg/mL (≈ 0.2 µM)
- MIC [30]: 0.015 µg/mL (≈ 0.0501 µM)
- MIC50 [30]: 0.015 µg/mL (≈ 0.0501 µM)
- MIC90 [30]: 0.015 µg/mL (≈ 0.0501 µM)
- MIC [31]: 0.015 µg/mL (≈ 0.0501 µM)
- MIC50 [31]: 0.015 µg/mL (≈ 0.0501 µM)
- MIC90 [31]: 0.015 µg/mL (≈ 0.0501 µM)
- MIC [32]: 0.015 µg/mL (≈ 0.0501 µM)
- MIC50 [32]: 0.015 µg/mL (≈ 0.0501 µM)
- MIC90 [32]: 0.015 µg/mL (≈ 0.0501 µM)
- MIC [33]: 0.015 µg/mL (≈ 0.0501 µM)
- MIC50 [33]: 0.015 µg/mL (≈ 0.0501 µM)
- MIC90 [33]: 0.12 µg/mL (≈ 0.401 µM)
- MIC50 [34]: 1 µg/mL (≈ 3.34 µM)
- MIC90 [34]: 1 µg/mL (≈ 3.34 µM)
- MIC50 [35]: 0.25 µg/mL (≈ 0.835 µM)
- MIC90 [35]: 0.5 µg/mL (≈ 1.67 µM)
- MIC50 [36]: 0.12 µg/mL (≈ 0.401 µM)
- MIC90 [36]: 0.25 µg/mL (≈ 0.835 µM)
- MIC50 [37]: 0.25 µg/mL (≈ 0.835 µM)
- MIC90 [37]: 0.5 µg/mL (≈ 1.67 µM)
- MIC50 [38]: 0.12 µg/mL (≈ 0.401 µM)
- MIC90 [38]: 0.25 µg/mL (≈ 0.835 µM)
- MIC50 [39]: 4 µg/mL (≈ 13.4 µM)
- MIC90 [39]: 4 µg/mL (≈ 13.4 µM)
- MIC50 [40]: 2 µg/mL (≈ 6.68 µM)
- MIC90 [40]: 4 µg/mL (≈ 13.4 µM)
- MIC50 [41]: 2 µg/mL (≈ 6.68 µM)
- MIC90 [41]: 4 µg/mL (≈ 13.4 µM)
